According to paper PMC7296533 (ACS Infectious Diseases, 2020):

Legend:
NDM-1 = NDM-1 (Klebsiella pneumoniae, UniProt C7C422); test: MBL enzyme inhibition assay, fluorescent cephalosporin substrate FC5; assay type: biochemical
VIM-2 = VIM-2 (Escherichia coli, UniProt Q5U7L7); test: MBL enzyme inhibition assay, fluorescent cephalosporin substrate FC5; assay type: biochemical
Procedure, shortened: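 VIM-2 was expressed from a donated plasmid construct and purified. Test compound was serially diluted in 50 mM HEPES pH 7.2 containing 0.01% Triton X-100 and 1 μM ZnSO4, then preincubated for 15 min at 25 °C with 100 pM enzyme. Fluorescent cephalosporin FC536 (0.5 μM) was added and fluorescence (λex 380, λem 460 nm) followed over 30–40 scans. IC50 was fitted from initial rates against concentration.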

IMP-28 = test: MBL enzyme inhibition assay, fluorescent cephalosporin substrate FC5; assay type: biochemical; settings: read-out: IC50 against IMP-28; 60 pM IMP-28, 1 μM ZnSO4; mean ± SD
Procedure, shortened: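 Recombinant C-terminal His-tagged IMP-28 (pET28b construct). Serial dilutions of test compound were made in 50 mM HEPES pH 7.2 with 0.01% Triton X-100 and 1 μM ZnSO4. Enzyme (60 pM) was preincubated with compound for 15 min at 25 °C. FC536 (16 μM) was added and fluorescence (ex 380/em 460 nm) read immediately over 30–40 cycles. IC50 was curve-fitted from initial velocities versus inhibitor concentration.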

[1] = test system: panel of carbapenem-resistant clinical isolates of Gram-negative bacteria; test: Single concentration synergy assay, summary over the panel; assay type: cell-based; settings: for Reduction of MIC of Meropenem, in most cases: inhibitor at 32 μg/mL, strains expressing IMP-type enzymes
Procedure, shortened: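 CLSI broth microdilution. Isolates grown overnight on blood agar at 37 °C, then in TSB at 37 °C with shaking to OD600 0.5, and diluted in Mueller-Hinton broth. Meropenem serially diluted in MHB with test compound at a fixed 32 μg/mL final. Incubated 37 °C with shaking for 16–20 h. MIC is the lowest concentration with no visible growth, as the median of triplicates.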

[2] = test system: E. coli RC0089 (clinical NDM-1 positive isolate); test: OD600 checkerboard assay with Meropenem; assay type: cell-based; settings: E. coli expressing NDM-1

Sequence of NDM-1 (C7C422 29-270, looked up, species assumed): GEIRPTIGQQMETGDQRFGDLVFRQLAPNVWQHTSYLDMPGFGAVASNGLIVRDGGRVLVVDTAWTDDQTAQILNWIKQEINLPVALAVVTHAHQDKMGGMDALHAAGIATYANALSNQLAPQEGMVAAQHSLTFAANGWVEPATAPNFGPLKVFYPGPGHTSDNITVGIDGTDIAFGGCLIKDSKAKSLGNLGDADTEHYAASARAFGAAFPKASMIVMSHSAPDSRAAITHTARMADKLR

Structure (SMILES) | IC50 (NDM-1) | Effect of zinc sulfate concentration on IC50 against NDM-1 (NDM-1; zinc sulfate 0.1 to 20 μM) | IC50 (VIM-2) | IC50 (IMP-28) | Reduction of MIC of Meropenem, in most cases [1] | Relationship with Meropenem in checkerboard (in words) [2] | Synergy with Meropenem against strains expressing serine-carbapenemases ([1]; KPC-2 and OXA-48) | Antibacterial activity of the inhibitor alone ([1]; highest tested concentration 256 μg/mL)
O=C(O)c1cccc(C(=O)O)n1 [DPA, 2,6-Dipicolinic acid, reference compound] | 3.8 ± 0.04 µM | zinc-dependent effect | 2.9 ± 0.5 µM | 17 ± 1 µM | ≤ 4 fold |  |  | 
O=C(O)CN(CC(=O)O)CC(=O)O [compound 3, Nitrilotriacetic acid] |  |  | ~2.4 µM | 112 ± 3 µM | ≤ 4 fold | strong synergistic relationship | complete lack of synergy | no antibacterial activity
